Compound activity deposited in PubChem BioAssay by several laboratories.
Sampled rows, rich in hits. Any-hit rate of the full collection: about 3.6%.
ZTA DNA inh: counter-screen for EBNA-1 inhibitors: inhibitors of Epstein-Barr virus ZTA; P03206; 320,000 compounds, 0.15% hits; AID 2234; ZTA-DNA binding, fluorescence polarization; inhibition, % at 11 µM; in the data active = inhibition above about 33%
Target sequence (P03206 whole entry, looked up): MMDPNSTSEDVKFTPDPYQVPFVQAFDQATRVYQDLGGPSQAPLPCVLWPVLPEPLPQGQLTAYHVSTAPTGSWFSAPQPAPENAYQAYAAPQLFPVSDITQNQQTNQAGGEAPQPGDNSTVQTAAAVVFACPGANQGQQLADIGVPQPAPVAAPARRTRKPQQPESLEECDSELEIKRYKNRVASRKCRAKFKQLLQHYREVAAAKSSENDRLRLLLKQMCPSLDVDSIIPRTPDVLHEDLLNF
EBNA-1 inhibitor: blocks EBNA-1 binding to DNA. EBNA-1 DNA binding, fluorescence polarization. inhibition, % at 14.8 µM. 300,000 compounds, 0.34% hits. AID 1950; in the data active = inhibition above about 28%
FGF22 binding-1: shifts melting point of recombinant human FGF22 | recombinant FGF22 thermal shift, SYPRO orange fluorescence; percent of sucrose octasulfate shift, DMSO zero | activity (Tm shift, normalised), % at 9.99 µM | 340,000 compounds, 1.5% hits;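 active = mean Tm shift, scaled 0 neutral to 100 positive control, at about 1.3% or above, every replicate too, limit read from the data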
Target sequence (Q9HCT0 whole entry, looked up): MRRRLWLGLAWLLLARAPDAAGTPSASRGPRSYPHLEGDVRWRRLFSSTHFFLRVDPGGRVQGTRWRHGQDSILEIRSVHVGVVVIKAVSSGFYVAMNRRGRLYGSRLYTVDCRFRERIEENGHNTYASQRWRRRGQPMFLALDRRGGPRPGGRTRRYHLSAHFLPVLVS
HCV NS3 hel inh: inhibitors of Hepatitis C virus NS3 helicase; NS3 helicase DNA unwinding, Cy5 molecular beacon fluorescence; inhibition, % at 10.9 µM; 290,000 compounds, 0.56% hits;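 active = inhibition above the mean of all tested compounds plus 3 SD, set per campaign, cut at about 35% in these data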;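 note: 0% = DMSO wells and 100% = thioflavine S control wells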
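test system = hepatitis C virus NS3 helicase domain fragment enzyme | reagent = annealed dual-labelled DNA beacon duplex, ATP-started | times = 1 h at 25 °C | detection = Cy5 fluorescence, 0 and 60 min reads | read-out basis = percent inhibition from t60/t0 fluorescence ratio | control set = DMSO and thioflavine S | replication = one well per compound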
FID counter: displaces DNA intercalator in HCV helicase counter-screen. 290,000 compounds, 0.17% hits. DNA fluorescent intercalator displacement, fluorescence. AID 1845. inhibition, % at 7.9 µM; in the data active = inhibition above about 37%;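 note: 0% = vehicle and 100% = reference compound; higher means more ethidium bromide displaced from hairpin DNA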
NR3A LBD binder: modulates the human NR3A ligand-binding domain; Tm shift relative to glycine control, % at 25 µM; 340,000 compounds, 2.5% hits; NR3A LBD differential scanning fluorimetry, Tm shift; 0% = protein alone, 100% = glycine-bound protein;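 active = melting temperature shift of at least 10% of the positive control shift, at one fixed dose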
FGF22 binding-2: binders of human FGF22 by thermal shift; shares compounds with FGF22 binding-1; recombinant FGF22 thermal shift, SYPRO orange fluorescence; thermal shift activity, °C (ΔTm) at 38 µM; 1,000 compounds, 2% hits; AID 720646;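 active = fitted rise in melting shift crosses a set limit at or below the top valid dose tested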
FGF22 TSA: binds human FGF22 shifting its melting temperature; Thermal shift assay, SYPRO orange, melting temperature shift; shares compounds with FGF22 binding-1; Tm shift (activity), % at 38 µM; 50 tested, under 10 active;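 active = compounds whose fitted dose curve of melting temperature shift rises past a set threshold within the tested doses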
TSA no protein: counter-screen for FGF22 binders: compound-only thermal shift, no protein; AC50, µM (titrated, usually from 38 µM); compound-only SYPRO orange thermal shift counter-screen; shares compounds with FGF22 binding-1; AID 743019; 1,000 compounds, 2% hits;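 active = rising signal whose fitted curve reaches the 0.54 level within the top valid dose, showing a melting point, actives reach about 13 µM in these data; inactive = the rest, including activity in the opposite direction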; note: value is where the raw curve crosses a fixed level and not half-maximal
An asterisk follows results filed as active; i = inactive; · = not tested or not shown; ! = repeats disagree; [ ] = another dose, or the depositor's remark.

SMILES | ZTA DNA inh | EBNA-1 inhibitor | FGF22 binding-1 | HCV NS3 hel inh | FID counter | NR3A LBD binder | FGF22 binding-2 | TSA no protein | others
COc1ccc(S(=O)(=O)N(NC2=NS(=O)(=O)c3ccccc32)C(=O)C(C)C)cc1 | -7 | -7 | 2.6* | -12 | -38 | -2 | -0.066 | i
O=C(c1ccccc1F)N1CC(=O)N2[C@@H](CO)[C@H](c3ccc(-c4ccc(F)cc4)cc3)[C@@H]2C1 | · | · | 1.8* | · | · | · | 0.14[42 µM] | i
CN1C(=O)c2cc(NC(=O)c3cccc(F)c3)ccc2OC[C@H]2O[C@@H](CC(=O)N3CCc4ccccc4C3)CC[C@H]21 | · | · | 1.3* | · | · | · | 0.11[42 µM] | i
Cc1cc(C)cc(N(CC(=O)O)S(=O)(=O)c2c(C)noc2C)c1 | -6 | -1 | 0 | 2 | -5 | 2 | · | ·
CCCNC(=O)N(C)C[C@H]1Oc2cc(-c3cncnc3)ccc2S(=O)(=O)N([C@H](C)CO)C[C@@H]1C | · | · | 0 | · | · | · | · | ·
COc1ccc(NC(=O)Nc2ccc3c(c2)C(=O)N([C@H](C)CO)C[C@H](C)[C@@H](CN(C)S(=O)(=O)c2ccccc2)OCCCC[C@H](C)O3)cc1 | · | · | 0 | · | · | · | · | ·
O=C(C[C@@H]1C=C[C@H](NC(=O)Nc2cc(F)ccc2F)[C@H](CO)O1)Nc1ccc(-c2ccccc2)cc1 | · | · | 1.8* | · | · | · | -0.26 | i
O=C(NCCc1ccc2c(c1)OCCO2)c1cccc(F)c1 | 4 | -1 | 1.6* | 4 | -16 | 0 | -0.047 | i
O=S(=O)(c1ccc(F)cc1)N1CCCC1 | 2 | 0 | 0 | 7 | -7 | 0 | · | ·
C[C@H](CO)N1C[C@H](C)[C@@H](CN(C)Cc2ccncc2)Oc2ccc(NS(=O)(=O)c3cccs3)cc2CC1=O | · | · | 1 | · | · | · | · | ·
CC1(c2ccc3ccccc3c2)NC(=O)N(CC(=O)Nc2ncccc2O)C1=O (configuration not stated) | -3 | · | 1.7* | · | · | 0 | 0.14 | i
O=C(C[C@@H]1C=C[C@H](NC(=O)c2cccc(F)c2)[C@H](CO)O1)NCc1ccccc1 | · | · | 20* | · | · | · | -0.14 | i
COCC(=O)N(C)C[C@@H]1Oc2cc(C#C[C@@H](C)O)ccc2S(=O)(=O)N([C@H](C)CO)C[C@H]1C | · | · | 0 | · | · | · | · | ·
CCOC(=O)[C@@H]1[C@H]2COc3cc(OC)ccc3[C@H]2N2C(=O)N(c3ccc(C)cc3)C(=O)[C@]12C | · | · | 1.6* | · | · | -1 | 0.055 | i
CCCNC(=O)N1CC(=O)N2[C@H](C1)[C@@H](c1ccc(-c3cccc(C)c3)cc1)[C@@H]2CO | · | · | 6.9* | · | · | · | 0.22 | i
CNC[C@H]1Oc2ccc(NC(=O)NC(C)C)cc2CC(=O)N([C@H](C)CO)C[C@H]1C | · | · | 0 | · | · | · | · | ·
CCOC(=O)/C(C#N)=C1\Nc2ccccc2N=C1N(CC(C)C)CC(C)C | 2 | 8 | · | 0 | -19 | -1 | · | ·
CCOc1ccc(N2C(=O)C(CC(=O)Nc3ccc(F)cc3)N(Cc3ccccn3)C2=S)cc1 (configuration not stated) | -8 | -2 | 1.7* | -12 | -22 | 6 | -0.35 | i
COc1cccc2sc(NNC(=O)C3COc4ccccc4O3)nc12 (configuration not stated) | -10 | -8 | 17* | 1 | -21 | -2 | 0.22 | i
CCS(=O)(=O)N[C@H]1CC[C@H](CC(=O)NCc2ccc(Cl)cc2)O[C@H]1CO | · | · | 0 | · | · | · | · | ·
CCOC(=O)c1c(N)sc(C(=O)Nc2ccccc2)c1C | 9 | -6 | 2.9* | -5 | -9 | 27* | -0.18 | i
CCN(CC)S(=O)(=O)c1cccc(C(=O)N/N=C(\C)c2cccs2)c1 | 0 | -8 | 0 | 6 | -10 | 0 | · | ·
C[C@@H](NC(=O)C[C@@H]1CC[C@@H]2[C@H](COC[C@H](O)CN2Cc2ccc(C(F)(F)F)cc2)O1)c1ccccc1 | · | · | 0 | · | · | · | · | ·
COCC(=O)N1[C@H](C(=O)N2CCCCC2)[C@@H](CO)[C@@H]2Cn3c(ccc(C4=CCCCC4)c3=O)[C@@H]21 | · | · | 0 | · | · | · | · | ·
CN1C(=O)c2cc(NC(=O)c3cccc(F)c3)ccc2OC[C@H]2O[C@@H](CC(=O)NCC3CCCCC3)CC[C@H]21 | · | · | 2.3* | · | · | · | 0.12[42 µM] | i
SMILES | ZTA DNA inh | EBNA-1 inhibitor | FGF22 binding-1 | HCV NS3 hel inh | FID counter | NR3A LBD binder | FGF22 binding-2 | TSA no protein | others
Cc1ccc(S(=O)(=O)Nc2ccc3c(c2)C(=O)N(C)[C@H]2CC[C@@H](CC(=O)O)O[C@@H]2CO3)cc1 | · | · | 0 | · | · | · | · | ·
Cc1cc(NC(=O)C2CCCN(S(=O)(=O)c3c(C)noc3C)C2)no1 (configuration not stated) | -4 | 0 | 0 | 2 | -1 | 0 | · | ·
COc1ccc(C2=NN(c3ccccc3)C(c3cn(CCC(=O)O)nc3-c3ccccc3)C2)cc1 (configuration not stated) | 12 | 4 | 2.3* | -34 | -12 | 5 | 0.065 | i
Cc1cc(NC(=O)c2ccc(F)cc2F)n(-c2nc3ccccc3[nH]2)n1 | -2 | -9 | 0 | -2 | 0 | 2 | · | ·
COc1ccc(CNC(=O)C2CCN(c3nnc(N4CCCC4=O)s3)CC2)cc1 | 0 | 5 | 0 | -13 | -26 | -1 | · | ·
COc1ccc(NC(=O)N(C)C[C@@H]2Oc3ccc(NS(=O)(=O)c4ccccc4)cc3C(=O)N([C@H](C)CO)C[C@H]2C)cc1 | · | · | 5.0* | · | · | · | 0.048[42 µM] | i
CC(C)CC#Cc1cnc2c(c1)C(=O)N([C@@H](C)CO)C[C@H](C)[C@@H](CN(C)Cc1ccccn1)O2 | · | · | 1.6* | · | · | · | 0.1 | i
CC(C)n1c(=S)[nH]c2ccccc2c1=O | 0 | -6 | · | 13 | 2 | 1 | · | ·
Cc1cc(C)cc(N(CC(=O)NC2CCC(C)CC2)S(=O)(=O)c2c(C)noc2C)c1 (configuration not stated) | -13 | -5 | 1.4* | 9 | -8 | -1 | -0.055 | i
CCc1nnc(NC(=O)CSc2ccc(-c3ccc(C)cc3)nn2)s1 | -8 | -1 | 0 | 5 | -2 | 1 | · | ·
COc1ccc2cc(CN(CC3CCCO3)C(=S)Nc3ccccc3)c(=O)[nH]c2c1 (configuration not stated) | -1 | -5 | 0 | -8 | -11 | -8 | · | ·
O=C(C[C@H]1CC[C@@H]2[C@H](COC[C@@H](O)CN2C(=O)Cc2ccccc2)O1)NC1CCC1 | · | · | 0 | · | · | · | · | ·
